This note sets out measurements from PubChem BioAssay.

A short description of test [1]: reducers of endogenous Her2 protein level, primary screen, SKBR3 breast tumor cells, AlphaScreen, ATP viability (AID 461;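 active = Her2 level under about 52% in both replicate screens, with viability over 70% of control, limit read from the data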;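 for Her2 level: lower value means less Her2 protein in the cells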;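 for viability: percent of carrier control wells set as 100% viability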). Conditions: 18-24 h, measured here: SKBR3 viability, ATP luminescence, at 10 µM.
Test [2] deals with Receptor tyrosine-protein kinase erbB-2 (Homo sapiens) (UniProt P04626). The description is as above. Conditions: 18-24 h, at 10 µM, stronger effect = lower value.
Chain of Receptor tyrosine-protein kinase erbB-2 (Homo sapiens) (P04626 whole entry, looked up): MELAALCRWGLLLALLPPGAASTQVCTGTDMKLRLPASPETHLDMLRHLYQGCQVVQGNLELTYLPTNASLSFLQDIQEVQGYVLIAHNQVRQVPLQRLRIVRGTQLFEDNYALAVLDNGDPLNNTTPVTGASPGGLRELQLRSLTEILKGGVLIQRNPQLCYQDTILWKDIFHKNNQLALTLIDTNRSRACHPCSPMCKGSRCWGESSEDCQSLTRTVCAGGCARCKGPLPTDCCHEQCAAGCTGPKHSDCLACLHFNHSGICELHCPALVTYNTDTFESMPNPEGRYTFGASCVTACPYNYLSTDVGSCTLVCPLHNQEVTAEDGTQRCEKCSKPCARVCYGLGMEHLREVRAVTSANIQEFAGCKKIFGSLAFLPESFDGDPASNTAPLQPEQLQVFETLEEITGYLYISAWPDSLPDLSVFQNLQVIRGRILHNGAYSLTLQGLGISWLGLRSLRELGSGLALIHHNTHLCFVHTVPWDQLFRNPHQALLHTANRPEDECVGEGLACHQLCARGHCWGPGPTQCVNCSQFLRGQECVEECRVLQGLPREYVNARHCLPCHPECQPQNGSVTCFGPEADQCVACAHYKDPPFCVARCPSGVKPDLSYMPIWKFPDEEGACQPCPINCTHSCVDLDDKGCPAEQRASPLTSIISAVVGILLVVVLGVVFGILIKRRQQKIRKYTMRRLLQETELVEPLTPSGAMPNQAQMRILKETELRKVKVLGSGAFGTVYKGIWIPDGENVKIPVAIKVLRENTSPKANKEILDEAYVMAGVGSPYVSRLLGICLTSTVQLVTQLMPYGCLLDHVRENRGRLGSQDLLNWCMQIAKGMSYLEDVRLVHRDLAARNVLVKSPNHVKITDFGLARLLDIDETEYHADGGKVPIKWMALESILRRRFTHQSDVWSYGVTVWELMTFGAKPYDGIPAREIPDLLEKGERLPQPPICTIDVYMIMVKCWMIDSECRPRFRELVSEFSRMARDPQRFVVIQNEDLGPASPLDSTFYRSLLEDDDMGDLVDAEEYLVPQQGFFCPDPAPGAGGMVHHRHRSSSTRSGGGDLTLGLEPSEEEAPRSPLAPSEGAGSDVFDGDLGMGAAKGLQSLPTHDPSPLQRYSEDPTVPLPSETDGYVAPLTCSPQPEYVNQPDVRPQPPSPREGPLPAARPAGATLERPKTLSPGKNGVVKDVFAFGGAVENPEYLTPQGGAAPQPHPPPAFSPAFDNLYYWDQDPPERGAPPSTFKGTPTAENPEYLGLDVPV
Test [3] is described as follows: SK-BR-3 cell growth inhibitors, pilot screen, 24 h, human (AID 572).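 Note: compound exposure lasted between 18 and 24 h rather than exactly 24 h; 100% = carrier-treated control wells.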 Conditions: SK-BR-3 viability, CellTiter-Glo luminescence, at 10 µM, stronger effect = lower value. (In general: Cellular ATP, detected with luciferase, serves as a proxy for viable cell number.)
Test [4] is described as follows: HUVEC growth inhibition – cell-based, human, primary screen (AID 575;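 active = viability at or below 30% in both replicate assays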;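 note: 100% = median of untreated cell wells with 0.1% DMSO on each plate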). To be noted: HUVEC proliferation, CellTiter-Glo luminescence, 72 h; at 10 µM; stronger effect = lower value. Put shortly: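 Timing: 72 h treatment at 37 °C; material: HUVEC primary cells; technique: CellTiter-Glo luminescence measuring cellular ATP; controls: vehicle and MePR control wells; measure: percent of median DMSO-control luminescence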

Test [5] is described as follows: growth inhibitors of H69AR lung tumor, primary screen, human, duplicate replicates (AID 580;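 active = viability at or under a set limit in both replicates, limit being median viability minus 3 SD, cut at about 48% in these data, passing the limit was not always enough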;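 note: 100% = mean luminescence of untreated wells and 0% = no signal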). To be noted: H69AR lung tumor cells viability, ATP luminescence, 72 h; at 10 µM; stronger effect = lower value.
Test [6] in a line: reversal of MRP1-mediated doxorubicin resistance, pilot screen, H69AR cells, doxorubicin co-treatment (AID 601;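 active = viability loss from added drug above about 55%, and viability with drug at most 40%, in both replicates, limit read from the data, passing the limit was not always enough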). Conditions: CellTiter-Glo, 72 h, at 10 µM; for differential viability (reversal): stronger effect = higher value.
A short description of test [7]: 384-well plate pilot, post-Golgi transport modulator project, inhibition of yeast transport mutant growth (AID 636; in the data active = inhibition above about 31%). To be noted: absorbance 615 nm, about 18 h, stronger effect = higher value.
Test [8] in a line: growth suppression of yeast trafficking mutant, preliminary HTS, modulators of trafficking downstream of Golgi apparatus project, 1536-format plate, OD 615 nm (AID 637; in the data active = inhibition above about 30%). To be noted: yeast transport mutant growth, absorbance 615 nm, 18 h; stronger effect = higher value.
Setting [9] is: H69AR cells + 2 uM doxorubicin, measured here: viability with 2 uM doxorubicin, stronger effect = lower value.
Setting [10] is: H69AR cells, compound alone cytotoxicity.

Active and inactive are the calls of the source.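 Rule for the calls, unless noted: active = viability at or below 10% of carrier control in both of two separate runs; inconclusive = viability at or below 10% in only one of the two runs; inactive = the rest.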

On to `CCc1nnc(NC(=O)C2CCN(c3nccc(C)n3)CC2)s1`, for which the viability was 112% in test [1]; 112% (inactive) in test [3]; 100% (inactive) in test [4]; 99.5% (inactive) in test [5]; 93.9% in test [6] (setting [9]); 99.5% in test [6] (setting [10]). In test [2], the Her2 level is 93% (inactive). Further, the differential viability (reversal) in test [6] (H69AR cells + 2 uM doxorubicin) is 5.65% (inactive). The inhibition in test [7] was -6.22% (inactive); in test [8] it was -2.17% (inactive).

Regarding `O=C(C1CC1)N1CCc2cc(S(=O)(=O)N(CCO)Cc3ccccc3)ccc21`, the viability in test [1] is 94%; in test [3], 94% (inactive); in test [4] it was 77% (inactive); in test [5] it was 98.8% (inactive); in test [6] (setting [9]) it was 100%; in test [6] (setting [10]), 98.8%. Besides, the Her2 level in test [2] was 102% (inactive). In addition, in test [6] (H69AR cells + 2 uM doxorubicin), the differential viability (reversal) is -1.38% (inactive). For the same compound, the results for the inhibition in test [7] and in test [8] were -0.4% (inactive) and -0.33% (inactive), respectively.

For the compound `CCOC(=O)N1CCN(C(=O)CSc2ncnc3ccccc23)CC1`, the viability in test [1] was 92%; in test [3], 92% (inactive); in test [4] it was 87.2% (inactive); in test [5], 89.1% (inactive); in test [6] (setting [9]) it was 74.1%; in test [6] (setting [10]), 89.1%. Also, the Her2 level in test [2] was 96% (inactive). Also, in test [6] (H69AR cells + 2 uM doxorubicin), the differential viability (reversal) was 14.9% (inactive). In addition, the values for the inhibition in test [7] and in test [8] were -1.33% (inactive) and 0.33% (inactive), respectively.

On to `Cc1nc2scc(-c3cccs3)c2c(=O)n1-n1cccc1`, for which the viability in test [1] was 92%; in test [3], 92% (inactive); in test [4], 82.3% (inactive); in test [5], 99.3% (inactive); in test [6] (setting [9]), 84.8%; in test [6] (setting [10]), 99.3%. Further, in test [2], the Her2 level is 107% (inactive). The differential viability (reversal) in test [6] (H69AR cells + 2 uM doxorubicin) was 14.4% (inactive). The inhibition in test [7] was -1.79% (inactive); in test [8] it was -7.83% (inactive).

Turning to `Cn1c(Cc2csc(N)n2)nnc1SCC(=O)NCc1ccccc1`, the viability was 93% in test [1]; 93% (inactive) in test [3]; 114% (inactive) in test [4]; 100% (inactive) in test [5]; 111% in test [6] (setting [9]); 100% in test [6] (setting [10]). Also, in test [2], the Her2 level is 99.5% (inactive). In addition, the differential viability (reversal) in test [6] (H69AR cells + 2 uM doxorubicin) is -11.2% (inactive). Besides, the inhibition in test [7] was 0.39% (inactive); in test [8] it was -4.52% (inactive).

With `COC(=O)c1cc(Br)c(=O)n(CCC2=CCCCC2)c1`, the viability in test [1] was 81.5%; in test [3], 81.5% (inactive); in test [4], 92.5% (inactive); in test [5] it was 89.9% (inactive); in test [6] (setting [9]), 88.4%; in test [6] (setting [10]) it was 89.9%. Besides, the Her2 level in test [2] is 99.5% (inactive). In addition, the differential viability (reversal) in test [6] (H69AR cells + 2 uM doxorubicin) is 1.54% (inactive). Further, the values for the inhibition in test [7] and in test [8] were -0.27% (inactive) and 6.89% (inactive), respectively.

With `Cc1nnc(SCC(=O)N2CCN(S(=O)(=O)c3ccccc3)CC2)[nH]c1=O`, the viability in test [1] was 109%; in test [3] it was 109% (inactive); in test [4], 109% (inactive); in test [5], 107% (inactive); in test [6] (setting [9]), 91.2%; in test [6] (setting [10]), 107%. The Her2 level in test [2] was 98.5% (inactive). Further, in test [6] (H69AR cells + 2 uM doxorubicin), the differential viability (reversal) is 15.5% (inactive). Also, the inhibition in test [7] was -6.67% (inactive); in test [8] it was -2.9% (inactive).

Regarding `CCCCOc1ccc(NC(=O)Cn2c(=O)ccc3c(C)cc(C)nc32)cc1`, the viability was 102% in test [1]; 102% (inactive) in test [3]; 94.1% (inactive) in test [4]; 91.2% (inactive) in test [5]; 79.5% in test [6] (setting [9]); 91.2% in test [6] (setting [10]). The Her2 level in test [2] is 104% (inactive). The differential viability (reversal) in test [6] (H69AR cells + 2 uM doxorubicin) is 11.8% (inactive). For the same compound, the inhibition in test [7] is -3.55% (inactive); in test [8], -1.45% (inactive).

For the compound `COC(=O)C1CCN(C(=O)NC(C)(C)C)CC1`, the viability in test [1] was 110%; in test [3], 110% (inactive); in test [4], 104% (inactive); in test [5] it was 105% (inactive); in test [6] (setting [9]), 87.3%; in test [6] (setting [10]), 105%. The Her2 level in test [2] was 83% (inactive). The differential viability (reversal) in test [6] (H69AR cells + 2 uM doxorubicin) is 17.2% (inactive). For the same compound, the results for the inhibition in test [7] and in test [8] were -5.27% (inactive) and 8.73% (inactive), respectively.

Turning to `Cn1c(=O)cc(OCC(=O)N2CCN(c3cccc(C(F)(F)F)c3)CC2)c2ccccc21`, the viability is 89% in test [1]; 89% (inactive) in test [3]; 90.7% (inactive) in test [4]; 75.3% (inactive) in test [5]; 85.3% in test [6] (setting [9]); 75.3% in test [6] (setting [10]). The Her2 level in test [2] was 82% (inactive). Further, the differential viability (reversal) in test [6] (H69AR cells + 2 uM doxorubicin) was -10% (inactive). Further, the figures for the inhibition in test [7] and in test [8] were -6.27% (inactive) and 5.57% (inactive), respectively.

With `Cc1ccccc1CS(=O)(=O)Cc1ccc(C(=O)NCCCN2CCOCC2)o1`, the viability in test [1] is 77%; in test [3], 77% (inactive); in test [4], 104% (inactive); in test [5] it was 98.2% (inactive); in test [6] (setting [9]), 95.1%; in test [6] (setting [10]) it was 98.2%. The Her2 level in test [2] was 97% (inactive). Moreover, the differential viability (reversal) in test [6] (H69AR cells + 2 uM doxorubicin) is 3.12% (inactive). For the same compound, the inhibition is -0.39% (inactive) in test [7] and -6.13% (inactive) in test [8].

Consider `Cc1cc(C)c2cc3c(ccn3C3OC[C@H](O)[C@H](O)[C@H]3O)cc2n1` (stereo not given in full), for which the viability in test [1] is 95%; in test [3], 95% (inactive); in test [4] it was 90.2% (inactive); in test [5], 97.4% (inactive); in test [6] (setting [9]), 90.3%; in test [6] (setting [10]) it was 97.4%. For the same compound, the Her2 level in test [2] is 105% (inactive). Further, in test [6] (H69AR cells + 2 uM doxorubicin), the differential viability (reversal) is 7.18% (inactive). Moreover, the inhibition was -1.92% (inactive) in test [7] and 1% (inactive) in test [8].

Regarding `COc1ccc(NC(=O)Nc2ccc(C)cc2OC(F)F)cc1OC`, the viability in test [1] is 95%; in test [3] it was 95% (inactive); in test [4], 88% (inactive); in test [5], 93% (inactive); in test [6] (setting [9]) it was 86.1%; in test [6] (setting [10]), 93%. In test [2], the Her2 level is 79.5% (inactive). For the same compound, the differential viability (reversal) in test [6] (H69AR cells + 2 uM doxorubicin) is 6.81% (inactive). Besides, the results for the inhibition in test [7] and in test [8] were -3.95% (inactive) and -6.67% (inactive), respectively.

For the compound `Cc1cc(C)c(NC(=O)C2CCCN2CCO)c(C)c1` (stereo not given), the viability in test [1] is 83%; in test [3], 83% (inactive); in test [4] it was 108% (inactive); in test [5], 86.5% (inactive); in test [6] (setting [9]), 90.3%; in test [6] (setting [10]) it was 86.5%. In test [2], the Her2 level was 135% (inactive). Also, in test [6] (H69AR cells + 2 uM doxorubicin), the differential viability (reversal) is -3.78% (inactive). Further, the results for the inhibition in test [7] and in test [8] were 0.79% (inactive) and -8.69% (inactive), respectively.

For the compound `c1ccc(CCNc2ccc3nncn3n2)cc1`, the viability in test [1] was 82%; in test [3], 82% (inactive); in test [4], 95.6% (inactive); in test [5], 86.5% (inactive); in test [6] (setting [9]), 83%; in test [6] (setting [10]) it was 86.5%. The Her2 level in test [2] is 89.5% (inactive). The differential viability (reversal) in test [6] (H69AR cells + 2 uM doxorubicin) is 3.48% (inactive). Also, the inhibition was -2.53% (inactive) in test [7] and 0.98% (inactive) in test [8].

What is called viability is a read-out of living cells in per cent, often relative to untreated cells. For orientation: inhibition means the change of the read-out against control, counted positive when it falls.
